In ChEMBL document CHEMBL3352366, “Synthesis and biological evaluation of 2,3-dihydroimidazo[1,2-a]benzimidazole derivatives against Leishmania donovani and Trypanosoma cruzi” (Eur J Med Chem, 2014):
pEC50: −log10 of the molar value. Calls of active or inactive are those of the source. The calls are words filed in the database; no cut-off is given here.

Key:
[1] = Cytotoxicity against human THP1 cells infected with intracellular amastigote stage of Leishmania donovani MHOM/ET/67/HU3; type: cell-based, THP-1
Method in brief: (§1)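 Host THP-1 cytotoxicity was taken from the same intracellular amastigote images (PMA-differentiated, infected, 3-day compound exposure) by counting cell numbers normalized to 1 % DMSO. CC₅₀ is the average of duplicates; SI was calculated from EC₅₀ and CC₅₀.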

[2] = test system: Leishmania donovani; assay: Antileishmanial activity against intracellular amastigote stage of Leishmania donovani MHOM/ET/67/HU3 infected in human THP1 cells after 3 days by confocal microscopy; type: functional, organism-based; conditions: MHOM/ET/67/HU3, THP-1, 72 h
[3] = test system: Trypanosoma cruzi; assay: Antitrypanosomal activity against intracellular Trypanosoma cruzi infected in human U2OS cells after 48 hrs by confocal microscopy; type: functional, organism-based
Method in brief: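 T. cruzi tissue-culture trypomastigotes were raised in LLC-MK2 cells. U2OS cells and parasites were mixed, dispensed onto compound plates and incubated 48 h at 37 °C, 5 % CO₂. Cells were fixed with 4 % paraformaldehyde, DRAQ5-stained and imaged by confocal microscopy to count parasites and infection ratio. Controls: benznidazole 400 µM and 1 % DMSO. EC₅₀ derived from infection ratio normalized to the controls.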

[4] = Cytotoxicity against human U2OS cells infected with intracellular Trypanosoma cruzi; type: cell-based
Method in brief: (§2)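 U2OS cytotoxicity was measured in the same 48 h T. cruzi infection assay by counting host cell numbers in the DRAQ5-stained confocal images to give CC₅₀. SI was calculated from EC₅₀ and CC₅₀.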

[5] = Selectivity index, ratio of IC50 for human THP1 cells to IC50 for intracellular amastigote stage of Leishmania donovani MHOM/ET/67/HU3; type: toxicity, cell-based, THP-1; conditions: read-out: Selectivity Index; method in brief: as §1
[6] = test system: Leishmania donovani; assay: Antileishmanial activity against extracellular promastigote stage of Leishmania donovani MHOM/ET/67/HU3 incubated for 28 hrs followed by additional 20 hrs incubation
[7] = Selectivity index, ratio of IC50 for human U2OS cells to IC50 for intracellular Trypanosoma cruzi; type: toxicity, cell-based; conditions: U2OS cells versus intracellular Trypanosoma cruzi, read-out: Selectivity Index; method in brief: as §2
[8] = test system: Leishmania donovani; assay: Antileishmanial activity against intracellular amastigote stage of Leishmania donovani MHOM/ET/67/HU3 infected in human THP1 cells assessed as reduction in parasite count at 12.5 uM after 3 days by confocal microscopy; type: functional, organism-based; conditions: THP-1

Structure (SMILES)	CC50 [1]	pEC50 [2]	pEC50 [3]	CC50 [4]	selectivity ratio [5]	pEC50 [6]	selectivity ratio [7]	growth inhibition (GI) [8]
c1ccc(CN2C3=NCCN3c3ccccc32)cc1	> 50 µM	< 4.30	–	–	–	–	–	–
CC(C)(C)c1ccc(CN2C3=NCCN3c3cc(Cl)ccc32)cc1	12.5 µM	5.13	5.21	44.6 µM	1.71	5.65	–	–
CC(C)(C)c1cccc(CN2C3=NCCN3c3ccccc32)c1	> 50 µM	4.65	4.90	34.6 µM	> 2.21	5.30	2.77	–
CC(C)c1ccc(CN2C3=NCCN3c3ccccc32)cc1	> 50 µM	< 4.30	< 4.30	> 50 µM	–	–	–	inactive
CC(C)(C)c1ccc(OCCN2C3=NCCN3c3ccccc32)cc1	33.1 µM	4.56	5.06	37.9 µM	1.21	–	4.36	–
c1ccc(CN2C3=NCCN3c3ccccc32)nc1	> 50 µM	< 4.30	< 4.30	> 50 µM	–	–	–	–
FC(F)(F)Oc1ccc(CN2C3=NCCN3c3ccccc32)cc1	> 50 µM	< 4.30	–	–	–	–	–	–
CC(C)(C)c1ccc(CCN2C3=NCCN3c3ccccc32)cc1	> 50 µM	4.60	4.90	21 µM	> 1.98	4.68	1.65	–
CCc1ccc(CN2C3=NCCN3c3ccccc32)cc1	> 50 µM	4.38	4.47	> 50 µM	> 1.19	–	> 1.48	–
Fc1ccc(F)c(-c2ccc(CN3C4=NCCN4c4ccccc43)cc2)c1	> 50 µM	4.49	5.35	9.61 µM	> 1.54	5.04	2.14	–
Fc1ccc(-c2ccc(CN3C4=NCCN4c4ccccc43)cc2)cc1	35 µM	5.05	5.05	> 50 µM	3.94	5.83	> 5.62	–
CC(C)(C)c1ccc(C(=O)CN2C3=NCCN3c3ccccc32)cc1	> 50 µM	4.40	4.44	> 50 µM	> 1.27	–	> 1.39	–
CS(=O)(=O)c1ccc(CN2C3=NCCN3c3ccccc32)cc1	> 50 µM	< 4.30	–	–	–	–	–	–
CC(C)(C)c1ccc(CN2C3=NC(=O)CN3c3ccccc32)cc1	> 50 µM	< 4.30	< 4.30	> 50 µM	–	–	–	–
Cc1cc(C)cc(CN2C3=NCCN3c3ccccc32)c1	> 50 µM	< 4.30	< 4.30	> 50 µM	–	–	–	–
Cc1ccc2c(c1)N1CCN=C1N2Cc1ccc(C(C)(C)C)cc1	28.1 µM	4.96	4.71	> 50 µM	2.55	5.74	> 2.28	–

Structure (SMILES)	CC50 [1]	pEC50 [2]	pEC50 [3]	CC50 [4]	selectivity ratio [5]	pEC50 [6]	selectivity ratio [7]	growth inhibition (GI) [8]
FC(F)(F)c1ccc(CN2C3=NCCN3c3ccccc32)cc1	> 50 µM	< 4.30	4.87	> 50 µM	–	–	> 3.75	–
CC(C)(C)c1ccc(CN2C3=NCCN3c3cc(F)ccc32)cc1	> 50 µM	4.85	5.08	50 µM	> 3.57	5.90	6.07	–
Fc1ccc(CN2C3=NCCN3c3ccccc32)cc1	> 50 µM	< 4.30	< 4.30	> 50 µM	–	–	–	–
Cc1ccc(-c2ccc(CN3C4=NCCN4c4ccccc43)cc2)cc1	27.1 µM	4.75	5.13	10.3 µM	1.52	5.76	1.38	–
Cc1cc2c(cc1C)N(Cc1ccc(C(C)(C)C)cc1)C1=NCCN12	> 50 µM	< 4.30	< 4.30	> 50 µM	–	–	–	–
C[C@@H]1[C@H](O)[C@@H](C)/C=C/C=C/C=C/C=C/C=C/C=C/C=C/[C@H](O[C@@H]2O[C@H](C)[C@@H](O)[C@H](N)[C@@H]2O)C[C@@H]2O[C@](O)(C[C@@H](O)C[C@@H](O)[C@H](O)CC[C@@H](O)C[C@@H](O)CC(=O)O[C@H]1C)C[C@H](O)[C@H]2C(=O)O [AMPHOTERICIN B]	–	–	–	–	30.2	6.66	–	Active
CC(C)(C)c1ccc(CN2C3=NCCCN3c3ccccc32)cc1	> 50 µM	4.90	5.51	> 50 µM	> 3.98	5.56	> 16.2	–
c1ccc(Oc2ccc(CN3C4=NCCN4c4ccccc43)cc2)cc1	48 µM	4.90	4.41	20 µM	3.82	5.70	0.52	–
Clc1ccc(-c2ccc(CN3C4=NCCN4c4ccccc43)cc2)cc1	20 µM	4.86	5.25	9.36 µM	1.46	–	1.7	–
FC(F)(F)Oc1ccc(-c2ccc(CN3C4=NCCN4c4ccccc43)cc2)cc1	11 µM	5.28	< 4.30	> 50 µM	2.11	5.82	–	–
CCCCCCCCCCCCCCCCOP(=O)([O-])OCC[N+](C)(C)C [MILTEFOSINE]	18.9 µM	5.32	–	–	3.91	4.95	–	Active
COc1ccc(-c2ccc(CN3C4=NCCN4c4ccccc43)cc2)cc1	23 µM	4.99	< 4.30	> 50 µM	2.25	5.63	–	–
c1ccc(-c2ccc(CN3C4=NCCN4c4ccccc43)cc2)cc1	39.7 µM	5.28	5.68	18.8 µM	7.5	5.83	8.95	–
FC(F)(F)c1ccc(-c2ccc(CN3C4=NCCN4c4ccccc43)cc2)cc1	30 µM	4.99	< 4.30	> 50 µM	2.91	5.51	–	–
N#Cc1ccc(CN2C3=NCCN3c3ccccc32)cc1	> 50 µM	< 4.30	–	–	–	–	–	–
c1ccc2c(c1)N1CCN=C1N2Cc1ccc(C2CCCCC2)cc1	22.8 µM	5.27	5.80	6.1 µM	4.19	5.77	3.81	–
